From ChEMBL document CHEMBL1122990, “Cyclic melanotropins. 9. 7-D-Phenylalanine analogues of the active-site sequence” (J Med Chem, 1985)

Columns and labels:
[1] = system: frog; experiment: Potency in the frog (Rana pipiens) skin bioassay relative to alpha-MSH; type: functional
Procedure, shortened: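 In vitro Rana pipiens skin bioassay scoring melanosome dispersion as skin darkening. Solutions were made by serial dilution from a 10⁻⁴ M stock. Responses are the mean ± SE of 6 or more skins. Potency was calculated along the linear portion of the dose-response curve and standardized to α-MSH = 1.00.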

[2] = system: lizara; experiment: Potency in the lizard (Anolis carolinensis) skin bioassay relative to alpha-MSH; type: functional
Procedure, shortened: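 In vitro Anolis carolinensis skin bioassay scoring melanosome dispersion as skin darkening. Solutions were made by serial dilution from a 10⁻⁴ M stock. Potency was calculated along the linear portion of the dose-response curve and standardized to α-MSH = 1.00.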

| Structure (SMILES) | Potency [1] | Potency [2] |
| --- | --- | --- |
| CC(=O)N[C@@H](CO)C(=O)N[C@@H](Cc1ccc(O)cc1)C(=O)N[C@@H](CO)C(=O)N[C@H]1CSSC[C@@H](C(=O)N[C@@H](CCCCN)C(=O)N2CCC[C@H]2C(=O)N[C@H](C(N)=O)C(C)C)NC(=O)[C@H](Cc2c[nH]c3ccccc23)NC(=O)[C@@H](CCCN=C(N)N)NC(=O)[C@H](Cc2ccccc2)NC(=O)[C@@H](Cc2c[nH]cn2)NC(=O)[C@H](CCC(=O)O)NC1=O | 10 | 2 |
| CC(=O)N[C@H]1CSSC[C@@H](C(N)=O)NC(=O)[C@H](Cc2c[nH]c3ccccc23)NC(=O)[C@H](CCCN=C(N)N)NC(=O)[C@@H](Cc2ccccc2)NC(=O)[C@H](Cc2c[nH]cn2)NC(=O)[C@H](CCC(=O)O)NC1=O | 0.75 | 0.5 |
| CC(=O)N[C@H]1CSSC[C@@H](C(N)=O)NC(=O)[C@H](Cc2c[nH]c3ccccc23)NC(=O)[C@H](CCCN=C(N)N)NC(=O)[C@H](Cc2ccccc2)NC(=O)[C@H](Cc2c[nH]cn2)NC(=O)[C@H](CCC(=O)O)NC1=O | 0.06 | 0.003 |
| CC(=O)N[C@H]1CSSC[C@@H](C(=O)N[C@@H](CCCCN)C(N)=O)NC(=O)[C@H](Cc2c[nH]c3ccccc23)NC(=O)[C@H](CCCN=C(N)N)NC(=O)[C@H](Cc2ccccc2)NC(=O)[C@H](Cc2c[nH]cn2)NC(=O)[C@H](CCC(=O)O)NC1=O | 0.16 | 0.07 |
| CC(=O)N[C@H]1CSSC[C@@H](C(=O)N[C@@H](CCCCN)C(N)=O)NC(=O)[C@H](Cc2c[nH]c3ccccc23)NC(=O)[C@H](CCCN=C(N)N)NC(=O)[C@@H](Cc2ccccc2)NC(=O)[C@H](Cc2c[nH]cn2)NC(=O)[C@H](CCC(=O)O)NC1=O | 2.5 | 3 |
